Each structure is given as a SMILES string. Calls of active or inactive are those of the source.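 The calls were made as follows: active = nuclear translocation activity above 50% at 5 µM, with a well cell count of 50 or more; inconclusive = wells under 50 cells across six images, flagged as toxic; inactive = the rest.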

The experiment relates to HeLa beta-catenin nuclear translocation, immunofluorescence imaging. Nature of the experiment: modulators of beta-catenin nuclear translocation, primary screen, imaging, HeLa cells, immunofluorescence, high-content (AID 1665). In short, it runs like this: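 System: HeLa cells, endogenous beta-catenin; compound dosing: 5 µM primary single dose, 0.1% DMSO, 0.02–20 µM confirmation series; incubation: 24 h compound exposure at 37°C, 5% CO2; signal: beta-catenin immunofluorescence imaging with DAPI; evaluation: % activation, nuclear-to-cytoplasmic median beta-catenin signal ratio per cell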
On to `O=C(CSc1ncnc2nc[nH]c12)NCCc1ccccc1`, for which the EC50, beta-catenin nuclear translocation induction (lower = more potent) was 1.75 µM. Under `Cn1c(O)c(/C=C/C=Nc2ccccc2)c(=O)n(C)c1=S` stands > 20 µM (inactive). As for `CCN(CC)c1ccc(/C=C/c2cc(-c3ccccc3)c3ccccc3n2)cc1`, the figure is 2.56 µM; as for `CC1=CC(C)C(COC(N)=O)(COC(N)=O)C(C)C1` (stereo not given), 4.49 µM; as for `C=CC[C@H]1CC(Cc2ccccc2)=C[C@H](CC=C)N1`, 0.77 µM. As for `Oc1c(/C=C/C=C/C=Nc2ccccc2)sc(=S)n1Cc1ccccc1`, the figure is > 20 µM (inactive); as for `C=CCC1C=C(Cc2ccccc2)CC(CC=C)N1` (stereo not given), > 20 µM (inactive); as for `Cc1ccc2nc(/C(C#N)=C\c3ccc([N+](=O)[O-])o3)[nH]c2c1`, 9.06 µM.

As for `Cn1c(-c2ccccc2)cc2c3no[n+]([O-])c3ccc21`, the EC50, beta-catenin nuclear translocation induction (lower = more potent) is > 20 µM (inactive). As to `CCN1/C(=C/C=C/C=C/c2sc3ccccc3[n+]2CC)Sc2ccccc21`, the EC50, beta-catenin nuclear translocation induction (lower = more potent) was 3.73 µM.

Consider `CN1C(=O)/C(=C/c2ccc(N3CCCCCC3)o2)C(=O)NC1=S`, for which the EC50, beta-catenin nuclear translocation induction (lower = more potent) is 2.9 µM.

As for `CCC(/C=C1\Sc2ccc(OC)cc2N1CC)=C\c1sc2ccc(OC)cc2[n+]1CCCS(=O)(=O)[O-]`, the EC50, beta-catenin nuclear translocation induction (lower = more potent) was 4.19 µM.

On to `CCN1C(c2ccccc2)=C(c2ccccc2)S/C1=C/C=C1\SC(=S)N(C)C1=O`, for which the EC50, beta-catenin nuclear translocation induction (lower = more potent) is 0.56 µM. As for `CN1\C(=C/C=C/C=C/C=[N+](C)C)C(C)(C)c2ccccc21`, the figure is 9.2 µM; as for `COc1ccc2nc3c(cc2c1)c(NC(=O)c1cccs1)nn3CC(C)C`, > 20 µM (inactive).

As to `O=C1NC(=O)C(=C/C=C/c2coc3ccc(Br)cc3c2=O)C(=O)N1`, the EC50, beta-catenin nuclear translocation induction (lower = more potent) is > 20 µM (inactive). As for `COC(=O)c1[nH]c2ccc(Br)cc2c1NC(=O)CN1CCN(C2CCCCC2)CC1`, the figure is 3.85 µM. Under `Cc1ccc(NC(=O)Nc2ccnc(-c3cccnc3)n2)cc1` stands > 20 µM (inactive). With `CCOC(=O)/C(=C/C=C1\Sc2cc(OCC)c(OCC)cc2N1CC)C(C)=O`, the EC50, beta-catenin nuclear translocation induction (lower = more potent) is > 20 µM (inactive).

On to `CCC(/C=C1\Sc2ccc(OC)cc2N1CCO)=C\c1sc2ccc(OC)cc2[n+]1CCO`, for which the EC50, beta-catenin nuclear translocation induction (lower = more potent) was > 20 µM (inactive). As for `CCN1C(=O)/C(=C/C=C2/Sc3ccccc3N2CCO)SC1=S`, the figure is > 20 µM (inactive).

For the compound `CCN1/C(=C/C=C/c2oc3ccc4ccccc4c3[n+]2CC)Oc2ccc3ccccc3c21`, the EC50, beta-catenin nuclear translocation induction (lower = more potent) is 5.18 µM.

Regarding `COc1ccc(/C=C(/NC(=O)c2cccc([N+](=O)[O-])c2)C(=O)O)cc1OC`, the EC50, beta-catenin nuclear translocation induction (lower = more potent) was > 20 µM (inactive).

For the compound `Cc1cc(NCCOCCO)n2ncc(-c3ccc(Cl)cc3)c2n1`, the EC50, beta-catenin nuclear translocation induction (lower = more potent) was 8.01 µM.

As to `CCCCn1c(O)c(/C=C/C=C/C=Nc2ccccc2)sc1=S`, the EC50, beta-catenin nuclear translocation induction (lower = more potent) is 8.79 µM. Under `CC[n+]1c(/C=C/C=C/N(C(C)=O)c2ccccc2)sc2ccccc21` stands 8.42 µM; under `CCN1/C(=C/c2ccc3cc(C)ccc3[n+]2C)Sc2ccc3sccc3c21`, > 20 µM (inactive).

Regarding `CCOC(=O)N1CCN(C(=O)c2cc(-c3ccc(OCC)cc3)nc3ccccc23)CC1`, the EC50, beta-catenin nuclear translocation induction (lower = more potent) was 2.06 µM. Turning to `O=c1ccc2[n+]([O-])c3ccc(O)cc3oc-2c1`, the EC50, beta-catenin nuclear translocation induction (lower = more potent) was 7.27 µM.

In the case of `Cn1c2ccccc2c(=O)c2c(=O)n(Cc3ccco3)c(COc3ccccc3)nc21`, the EC50, beta-catenin nuclear translocation induction (lower = more potent) was > 16 µM (inactive).

Values taken from PubChem BioAssay AID1665 (Sanford-Burnham Center for Chemical Genomics, 2009).
